Results published in ChEMBL document CHEMBL3739367, “Design and synthesis of fused tetrahydroisoquinoline-iminoimidazolines” (Eur J Med Chem, 2015).

What was measured:
[1] = Cytotoxicity against human SH-SY5Y cells after 72 hrs by MTT assay; format: cell-based
Method in brief: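 SH-SY5Y neuroblastoma cells grown in DMEM with 2 mM L-glutamine, streptomycin/penicillin, 1 mM non-essential amino acids, 10% heat-inactivated FBS, 37 °C, 5% CO2. Seeded 2000 cells/well, serum-starved 24 h to synchronise, then exposed to various compound concentrations (<0.1% DMSO) for 72 h; growth read by colorimetric MTT assay; CC50 reported.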

Adenosine receptor A2a = Adenosine receptor A2a (Homo sapiens, UniProt P29274); experiment: Displacement of [3H]-[…] from human adenosine A2A receptor expressed in HEK293 cells after 1 hr by scintillation counting; format: cell-based
Sequence of Adenosine receptor A2a (P29274 whole entry): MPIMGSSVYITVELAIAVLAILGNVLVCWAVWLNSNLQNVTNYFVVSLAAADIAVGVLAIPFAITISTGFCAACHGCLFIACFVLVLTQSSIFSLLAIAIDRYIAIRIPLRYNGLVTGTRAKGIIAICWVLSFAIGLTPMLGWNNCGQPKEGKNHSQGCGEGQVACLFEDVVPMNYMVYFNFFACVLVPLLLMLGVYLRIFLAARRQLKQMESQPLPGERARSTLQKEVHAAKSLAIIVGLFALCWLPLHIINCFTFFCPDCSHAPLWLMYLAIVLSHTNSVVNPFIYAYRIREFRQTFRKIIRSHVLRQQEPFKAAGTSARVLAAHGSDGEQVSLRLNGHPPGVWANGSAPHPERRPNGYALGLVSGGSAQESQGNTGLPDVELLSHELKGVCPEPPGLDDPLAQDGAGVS

CN1C(=N)N(Cc2ccccc2)CC1Cc1ccccc1 (racemic) showed a CC50 at 72 h [1] greater than 100 µM and a Ki (Adenosine receptor A2a) greater than 200 µM.

For O=C1[C@@H]2Cc3ccccc3CN2C(=O)N1Cc1ccccc1, the CC50 at 72 h [1] was greater than 100 µM and the Ki (Adenosine receptor A2a) was 44 µM.

With N=C1N(Cc2ccccc2)C[C@@H]2Cc3ccccc3CN12 the CC50 at 72 h [1] was greater than 100 µM and the Ki (Adenosine receptor A2a) was 64 µM.

COc1ccc(C[C@H]2CN(Cc3ccccc3)C(=N)N2)cc1 gave a CC50 at 72 h [1] greater than 100 µM and a Ki (Adenosine receptor A2a) greater than 200 µM.

C[C@H]1CN(Cc2ccccc2)C(=N)N1 showed a CC50 at 72 h [1] greater than 100 µM and a Ki (Adenosine receptor A2a) greater than 200 µM.

With N=C1N[C@@H](Cc2ccccc2)CN1Cc1ccccc1 the CC50 at 72 h [1] was greater than 100 µM and the Ki (Adenosine receptor A2a) was greater than 200 µM.

N=C1N(CCCCc2ccccc2)C[C@@H]2Cc3ccccc3CN12 showed a CC50 at 72 h [1] greater than 100 µM and a Ki (Adenosine receptor A2a) of 35 µM.

N=C1N(Cc2ccccc2)C[C@@H]2CCCCN12 showed a CC50 at 72 h [1] greater than 100 µM and a Ki (Adenosine receptor A2a) greater than 200 µM.

Molecule N=C1N(CCN2CCOCC2)C[C@@H]2Cc3ccccc3CN12 has a CC50 at 72 h [1] greater than 100 µM and a Ki (Adenosine receptor A2a) greater than 200 µM.

For CCCCCCN1C[C@@H]2Cc3ccccc3CN2C1=N, the CC50 at 72 h [1] was greater than 100 µM and the Ki (Adenosine receptor A2a) was greater than 200 µM.

With N=C1N[C@@H](Cc2ccc(O)cc2)CN1Cc1ccccc1 the CC50 at 72 h [1] was greater than 100 µM and the Ki (Adenosine receptor A2a) was greater than 200 µM.

Work on N=C1N(CCc2ccccn2)C[C@@H]2Cc3ccccc3CN12 yielded a CC50 at 72 h [1] greater than 100 µM and a Ki (Adenosine receptor A2a) greater than 200 µM.

With N=C1N[C@@H](Cc2ccc(F)cc2)CN1Cc1ccccc1 the CC50 at 72 h [1] was greater than 100 µM and the Ki (Adenosine receptor A2a) was greater than 200 µM.
